From ChEMBL document CHEMBL1129379, “Heterocyclic ureas: inhibitors of acyl-CoA:cholesterol O-acyltransferase as hypocholesterolemic agents” (J Med Chem, 1996)

How the values were obtained:
[1] = target: T1, Sterol O-acyltransferase 1 (Rattus norvegicus) (UniProt O70536); test: Percent change in plasma total cholesterol in an acute cholesterol-fed rat model of hypercholesterolemia, dose at 30 mg/kg; format: functional, organism-based; parameters: dose 30 mg/kg
T1 sequence (whole entry): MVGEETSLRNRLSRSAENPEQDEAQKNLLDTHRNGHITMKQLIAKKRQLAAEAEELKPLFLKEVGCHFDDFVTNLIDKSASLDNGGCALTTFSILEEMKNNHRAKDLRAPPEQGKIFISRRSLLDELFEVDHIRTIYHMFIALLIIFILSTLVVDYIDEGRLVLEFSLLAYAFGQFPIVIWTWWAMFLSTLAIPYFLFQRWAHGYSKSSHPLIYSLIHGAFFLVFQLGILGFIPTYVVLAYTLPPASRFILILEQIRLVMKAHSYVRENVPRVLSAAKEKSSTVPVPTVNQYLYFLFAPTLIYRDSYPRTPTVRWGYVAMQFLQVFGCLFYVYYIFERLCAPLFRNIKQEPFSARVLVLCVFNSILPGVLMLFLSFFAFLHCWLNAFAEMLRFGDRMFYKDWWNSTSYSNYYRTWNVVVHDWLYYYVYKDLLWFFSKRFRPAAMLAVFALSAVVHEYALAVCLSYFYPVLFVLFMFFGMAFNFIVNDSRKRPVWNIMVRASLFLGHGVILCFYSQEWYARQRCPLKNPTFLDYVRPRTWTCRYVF

[2] = target: O-acyltransferase (Oryctolagus cuniculus, UniProt G1SFD9); test: (§1) Acyl coenzyme A:cholesterol acyltransferase 1 inhibition in vitro measured in rabbit intestinal microsomes; parameters: species or system Intestine
[3] = target: T1, Sterol O-acyltransferase 1 (Rattus norvegicus); test: Percent change in plasma total cholesterol in an acute cholesterol-fed rat model of hypercholesterolemia, dose at 3 mg/kg; format: functional, organism-based; parameters: dose 3 mg/kg
[4] = test system: Rattus norvegicus; test: Percent change in HDL-CDose at 30 mg/kg; format: functional
How it was run: (§2)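 Chronic rat model of pre-established hypercholesterolemia: 1 week on high-cholesterol diet, then compound dosed orally once daily for 1 week. Plasma total cholesterol, HDL-C and non-HDL-C expressed as percent change versus control; p < 0.05 flagged.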

[5] = test system: Rattus norvegicus; test: Percent change in non-HDL-C Dose at 30 mg/kg; format: functional; how it was run: as §2
[6] = target: T1, Sterol O-acyltransferase 1 (Rattus norvegicus); test: Percent change in plasma TC in the chronic C-fed rat model of pre-established hypercholesterolemia. Dose at 30 mg/kg; format: functional, organism-based; parameters: dose 30 mg/kg; how it was run: as §2
[7] = target: T2, Acyl-CoA:cholesterol acyltransferase (Oryctolagus cuniculus) (UniProt Q95214); test: as §1; details: Intestine, concentration not given here
T2 sequence (whole entry): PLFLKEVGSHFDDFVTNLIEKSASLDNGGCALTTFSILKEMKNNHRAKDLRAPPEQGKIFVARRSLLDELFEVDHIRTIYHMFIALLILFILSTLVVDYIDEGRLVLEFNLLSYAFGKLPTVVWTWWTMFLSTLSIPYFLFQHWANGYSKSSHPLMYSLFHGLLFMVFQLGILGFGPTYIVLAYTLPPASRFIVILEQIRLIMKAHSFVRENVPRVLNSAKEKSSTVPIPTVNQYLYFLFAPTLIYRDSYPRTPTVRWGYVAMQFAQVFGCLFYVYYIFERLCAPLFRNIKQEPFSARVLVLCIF
How it was run: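 ACAT activity in intestinal microsomes from cholesterol-fed rabbits, measured by incubation with 14C-labeled oleoyl-CoA; IC50 is the micromolar concentration giving 50% inhibition of enzyme activity.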

[8] = test system: Rattus norvegicus; test: Percent change in non-HDL-C,Dose at 10 mg/kg; format: functional; how it was run: as §2
[9] = test system: Canis familiaris; test: Percent change in plasma cholesterol in dog at 3 mg/kg; format: functional, Canis lupus familiaris
How it was run: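 Cholesterol-fed female Beagle dogs given bulk drug in capsules before meals, daily for 1 week, at 3 mg/kg po. Plasma total cholesterol compared before and after treatment as percent change; paired two-tailed t-test, n = 6.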

[10] = test system: Rattus norvegicus; test: Percent change in HDL-C,Dose at 3 mg/kg; format: functional; how it was run: as §2
[11] = test system: Canis familiaris; test: mean blood drug concentration in dog, compound Dose at 3 mg/kg; format: ADME, organism-based, Canis lupus familiaris; parameters: dose 3 mg/kg; details: in vivo
How it was run: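 Cholesterol-fed Beagle dogs dosed at 3 mg/kg. Plasma drug measured by HPLC on a C8 column, acetonitrile/water 4:1 eluent, detection at 190 nm, with a related analog as internal standard. Quantitation limit 40 ng/mL; mean of 6 animals.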

[12] = test system: Rattus norvegicus; test: Percent change in plasma TC in the chronic C-fed rat model of pre-established hypercholesterolemia. Dose at 10 mg/kg; format: functional; how it was run: as §2
[13] = test system: Rattus norvegicus; test: Percent change in HDL-C,Dose at 10 mg/kg; format: functional; how it was run: as §2
[14] = test system: Rattus norvegicus; test: Percent change in non-HDL-C,Dose at 30 mg/kg; format: functional; how it was run: as §2
[15] = test system: Rattus norvegicus; test: Percent change in non-HDL-C,Dose at 3 mg/kg; format: functional; how it was run: as §2
[16] = test system: Rattus norvegicus; test: Percent change in plasma TC in the chronic C-fed rat model of pre-established hypercholesterolemia, dose at 3 mg/kg; format: functional; how it was run: as §2
[17] = test system: Rattus norvegicus; test: Percent change in HDL-C,Dose at 30 mg/kg; format: functional; how it was run: as §2

## CC(C)c1cccc(C(C)C)c1NC(=O)Nc1nn[nH]n1
[1]
  Delta TC: -19%

## CCCCCCCCCCCCC[S+]([O-])c1n[nH]c(NC(=O)Nc2c(C(C)C)cccc2C(C)C)n1 (centres undefined)
[2]
  IC50: 1700 nM
[1]
  Delta TC: -6%

## CCCCCCCCCCCc1csc(NC(=O)Nc2c(C(C)C)cccc2C(C)C)n1
[2]
  IC50: 150 nM
[1]
  Delta TC: -29%

## CCCCCCCCCCCCn1nnnc1NC(=O)Nc1c(C(C)C)cccc1C(C)C
[2]
  IC50: 210 nM
[3]
  Delta TC: -45%
[1]
  Delta TC: -57%

## CCCCCCCCCCCCn1ncnc1NC(=O)Nc1c(C(C)C)cccc1C(C)C
[2]
  IC50: 250 nM
[1]
  Delta TC: -36%

## CCCCCCCCCCCCCCc1cc(NC(=O)Nc2c(C(C)C)cccc2C(C)C)on1
[2]
  IC50: 28 nM
[3]
  Delta TC: -44%
[1]
  Delta TC: -64%
[4]
  Delta HDL-C: 16%
[5]
  Non-HDL-C: -18%
[6]
  Delta TC: -16%

## CCCCCCCCCCCCCSc1n[nH]c(NC(=O)Nc2c(C(C)C)cccc2C(C)C)n1
[1]
  Delta TC: 12%

## CCCCCCCCCCCCn1cnc(NC(=O)Nc2c(C(C)C)cccc2C(C)C)n1
[2]
  IC50: 120 nM
[1]
  Delta TC: -30%

## CCCCCCCCCCCCn1nnnc1NC(=O)Nc1c(OC)cc(OC)cc1OC
[7]
  inhibition: 28%

## CCCCCCCCCCn1nnnc1NC(=O)Nc1c(C(C)C)cccc1C(C)C
[3]
  Delta TC: -22%
[1]
  Delta TC: -65%

## CCCCCCCCN1NN=C(NC(=O)Nc2c(C(C)C)cccc2C(C)C)N1
[2]
  IC50: 59 nM
[3]
  Delta TC: -24%
[1]
  Delta TC: -67%

## CCCCCCCCCCCCN1NN=C(CNC(=O)Nc2c(C(C)C)cccc2C(C)C)N1
[2]
  IC50: 12 nM
[3]
  Delta TC: -31%
[1]
  Delta TC: -58%

## COC(=O)CCCCCCCCCCN1NN=C(NC(=O)Nc2c(C(C)C)cccc2C(C)C)N1
[2]
  IC50: 4700 nM
[1]
  Delta TC: -23%

## CC(C)c1cccc(C(C)C)c1NC(=O)NC1=NN(Cc2ccccc2)NN1
[2]
  IC50: 370 nM
[1]
  Delta TC: -27%

## CCCCCCCCCCCCCc1nnc(NC(=O)Nc2c(C(C)C)cccc2C(C)C)o1
[2]
  IC50: 18 nM
[3]
  Delta TC: -34%
[1]
  Delta TC: -62%

## CCCCCCCCCc1nnc(NC(=O)Nc2c(C(C)C)cccc2C(C)C)s1
[2]
  IC50: 150 nM
[1]
  Delta TC: -39%

## CCCCCCCCCCCCN1NN=C(NC(=O)Nc2c(OC)cc(OC)cc2OC)N1
[2]
  IC50: 66 nM
[3]
  Delta TC: -69%
[1]
  Delta TC: -75%

## CCCCCCCCCCc1sc(NC(=O)Nc2c(C(C)C)cccc2C(C)C)nc1C
[2]
  IC50: 120 nM
[1]
  Delta TC: -33%

## CCCCN1NN=C(NC(=O)Nc2c(C(C)C)cccc2C(C)C)N1
[2]
  IC50: 92 nM
[1]
  Delta TC: -26%

## CCCCCCCCCCCc1nnc(NC(=O)Nc2c(C(C)C)cccc2C(C)C)s1
[2]
  IC50: 39 nM
[1]
  Delta TC: -61%

## CCCCCCCCCCCCCSc1nnc(NC(=O)Nc2c(C(C)C)cccc2C(C)C)n1C(C)=O
[2]
  IC50: 680 nM
[1]
  Delta TC: -21%

## CCCCCCN1NN=C(NC(=O)Nc2c(C(C)C)cccc2C(C)C)N1
[2]
  IC50: 73 nM
[3]
  Delta TC: -21%
[1]
  Delta TC: -59%

## CC(C)c1cccc(C(C)C)c1NC(=O)Nc1nnn(CCCCCCCCCCCO)n1
[2]
  IC50: 32 nM
[1]
  Delta TC: -28%

## CCCCCCCCCCCCn1cnc(NC(=O)Nc2c(C(C)C)cccc2C(C)C)c1
[2]
  IC50: 35 nM

## CCCCCCCCCCCN1NN=C(NC(=O)Nc2c(C(C)C)cccc2C(C)C)N1
[2]
  IC50: 9 nM
[3]
  Delta TC: -63%
[1]
  Delta TC: -70%

## CC(C)=CCC/C(C)=C/Cn1nnc(NC(=O)Nc2c(C(C)C)cccc2C(C)C)n1
[2]
  IC50: 63 nM
[1]
  Delta TC: -27%

## CCCCCCCCCN1NN=C(NC(=O)Nc2c(C(C)C)cccc2C(C)C)N1
[2]
  IC50: 31 nM
[3]
  Delta TC: 1%
[1]
  Delta TC: -65%

## CCCCCCCCCCCCc1coc(NC(=O)Nc2c(C(C)C)cccc2C(C)C)n1
[2]
  IC50: 63 nM
[1]
  Delta TC: -55%

## CCCCCCCCCCCCN1NN=C(CNC(=O)Nc2c(OC)cc(OC)cc2OC)N1
[2]
  IC50: 150 nM
[1]
  Delta TC: -40%

## CCCCCCCCCCCCc1n[nH]c(NC(=O)Nc2c(C(C)C)cccc2C(C)C)n1
[2]
  IC50: 4200 nM
[1]
  Delta TC: 12%

## CCCCCCCCCCCCCc1cc(NC(=O)Nc2c(C(C)C)cccc2C(C)C)on1
[2]
  IC50: 13 nM
[3]
  Delta TC: -51%
[1]
  Delta TC: -62%
[4]
  Delta HDL-C: 111%
[5]
  Non-HDL-C: -65%
[6]
  Delta TC: -53%

## CCCCCCCCCCN1NN=C(NC(=O)Nc2c(C(C)C)cccc2C(C)C)N1
[2]
  IC50: 14 nM
[3]
  Delta TC: -35%
[1]
  Delta TC: -62%

## CCCCCCCCCCCCCCCCN1NN=C(NC(=O)Nc2c(C(C)C)cccc2C(C)C)N1
[2]
  IC50: 57 nM
[3]
  Delta TC: -43%
[1]
  Delta TC: -67%

## CCCCCCCCCCCCCN1NN=C(NC(=O)Nc2c(C(C)C)cccc2C(C)C)N1
[8]
  Non-HDL-C: -73%
[9]
  Delta plasma cholesterol: -47%
[10]
  Delta HDL-C: 21%
[2]
  IC50: 9 nM
[11]
  Plasma level: 76.7 ng/mL
[12]
  Delta TC: -64%
[3]
  Delta TC: -67%
[1]
  Delta TC: -67%
[13]
  Delta HDL-C: 113%
[14]
  Non-HDL-C: -76%
[15]
  Non-HDL-C: -47%
[16]
  Delta TC: -52%
[17]
  Delta HDL-C: 113%
[6]
  Delta TC: -66%

## CC(C)c1cccc(C(C)C)c1NC(=O)Nc1nnn(CCCCCCCCCCCOC2CCCCO2)n1 (centres undefined)
[2]
  IC50: 37 nM
[3]
  Delta TC: -28%
[1]
  Delta TC: -53%

## CCCCCCCCCCCCn1cnnc1NC(=O)Nc1c(C(C)C)cccc1C(C)C
[1]
  Delta TC: -28%

## CCCCCCCCCCCCc1cc(NC(=O)Nc2c(C(C)C)cccc2C(C)C)on1
[2]
  IC50: 19 nM
[3]
  Delta TC: -58%
[1]
  Delta TC: -61%
[5]
  Non-HDL-C: -68%
[17]
  Delta HDL-C: 100%
[6]
  Delta TC: -56%

## CC(C)c1cccc(C(C)C)c1NC(=O)Nc1nnn[nH]1
[2]
  IC50: > 10000 nM

## CCCCCCCCCCCCCS(=O)(=O)c1n[nH]c(NC(=O)Nc2c(C(C)C)cccc2C(C)C)n1
[2]
  IC50: 4700 nM
[1]
  Delta TC: -11%

## CCCCCCCCCCCCCc1nnc(NC(=O)Nc2c(C(C)C)cccc2C(C)C)s1
[2]
  IC50: 36 nM
[1]
  Delta TC: -46%
